The source of these data is ChEMBL document CHEMBL4118069, “Structure-activity relationship study and optimisation of 2-aminopyrrole-1-benzyl-4,5-diphenyl-1H-pyrrole-3-carbonitrile as a broad spectrum metallo-β-lactamase inhibitor” (Eur J Med Chem, 2017).

Each structure is given as a SMILES string.

Data set [1] relates to Bacteria. In words: Inhibition of bacterial IMP1 expressed in Escherichia coli BL21(DE3) assessed as decrease in meropenem MIC at 30 uM after overnight incubation relative to control. In outline:
(§1)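 Meropenem MICs (µg/mL) measured for E. coli BL21 cultures expressing IMP-1, CphA or AIM-1. Each strain was tested with no inhibitor (blank) and with the test compound at 30 µM. Change in sensitivity is expressed as the reduction of the meropenem MIC relative to the blank.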

Data set [2] concerns the target Metallo-beta-lactamase type 2 (Aeromonas hydrophila) (UniProt P26918). Description: Competitive inhibition of Aeromonas hydrophila recombinant CphA expressed in Escherichia coli BL21(DE3) using meropenem as substrate by UV/Vis multi-plate spectrophotometric method.
The target of data set [3] is T1, Metallo-beta-lactamase AIM-1 (Pseudomonas aeruginosa) (UniProt B5DCA0).
T1 sequence (whole entry): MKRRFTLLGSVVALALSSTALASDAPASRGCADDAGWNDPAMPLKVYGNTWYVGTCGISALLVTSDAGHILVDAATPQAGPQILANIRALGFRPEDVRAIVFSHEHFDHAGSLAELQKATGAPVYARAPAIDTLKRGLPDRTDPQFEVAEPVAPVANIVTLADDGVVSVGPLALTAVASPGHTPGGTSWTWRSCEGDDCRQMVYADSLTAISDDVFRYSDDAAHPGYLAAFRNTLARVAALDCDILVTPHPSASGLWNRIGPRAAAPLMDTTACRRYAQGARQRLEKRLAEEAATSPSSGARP
Description: Uncompetitive inhibition of Pseudomonas aeruginosa recombinant AIM1 expressed in Escherichia coli BL21(DE3) using cefuroxime as substrate by UV/Vis multi-plate spectrophotometric method.

Data set [4] has as its system Escherichia coli. Description: Growth inhibition of Escherichia coli BL21(DE3) expressing Aeromonas hydrophila CphA. Type of data set: organism-based. Particulars: in vivo.
The subject of data set [5] is Bacteria. Description: Uncompetitive inhibition of bacterial IMP1 using CENTA as substrate by UV/Vis multi-plate spectrophotometric method.
Data set [6] concerns Bacteria. In words: Inhibition of bacterial IMP1 at 10 uM using CENTA as substrate by UV/Vis multi-plate spectrophotometric method relative to control.
Data set [7] has as its target T1, Metallo-beta-lactamase AIM-1 (Pseudomonas aeruginosa). In words: Inhibition of Pseudomonas aeruginosa AIM1 expressed in Escherichia coli BL21(DE3) assessed as decrease in meropenem MIC at 30 uM after overnight incubation relative to control. The method, boiled down:
as §1

Data set [8] has as its target Metallo-beta-lactamase type 2 (Aeromonas hydrophila) (UniProt P26918). In words: Inhibition of Aeromonas hydrophila CphA expressed in Escherichia coli BL21(DE3) assessed as decrease in meropenem MIC at 30 uM after overnight incubation relative to control. In outline: as §1
The test system of data set [9] is Bacteria. In words: Competitive inhibition of bacterial IMP1 using CENTA as substrate by UV/Vis multi-plate spectrophotometric method.
Data set [10] has as its target Metallo-beta-lactamase type 2 (Aeromonas hydrophila) (UniProt P26918). In words: Uncompetitive inhibition of Aeromonas hydrophila recombinant CphA expressed in Escherichia coli BL21(DE3) using meropenem as substrate by UV/Vis multi-plate spectrophotometric method.
In data set [11] the target is T1, Metallo-beta-lactamase AIM-1 (Pseudomonas aeruginosa). In words: Competitive inhibition of Pseudomonas aeruginosa recombinant AIM1 expressed in Escherichia coli BL21(DE3) using cefuroxime as substrate by UV/Vis multi-plate spectrophotometric method.
In data set [12] the test system is Escherichia coli. In words: Growth inhibition of Escherichia coli BL21(DE3) expressing bacterial IMP1. Type of data set: organism-based. Particulars: in vivo.
The test system of data set [13] is Escherichia coli. In words: Growth inhibition of Escherichia coli BL21(DE3) expressing Pseudomonas aeruginosa AIM1. It is filed as organism-based. Particulars: in vivo.
The target in data set [14] is T1, Metallo-beta-lactamase AIM-1 (Pseudomonas aeruginosa). In words: Inhibition of Pseudomonas aeruginosa recombinant AIM1 expressed in Escherichia coli BL21(DE3) assessed as potentiation of meropenem-mediated antibacterial activity by measuring meropenem MIC at 30 uM after overnight incubation (reference value: 2 ug/ml). The method, boiled down: as §1
The test system of data set [15] is Bacteria. In words: Inhibition of bacterial IMP1 expressed in Escherichia coli BL21(DE3) assessed as potentiation of meropenem-mediated antibacterial activity by measuring meropenem MIC at 30 uM after overnight incubation (reference value: 1 ug/ml). The method, boiled down:
as §1

Data set [16] addresses Metallo-beta-lactamase type 2 (Aeromonas hydrophila) (UniProt P26918). In words: Inhibition of Aeromonas hydrophila CphA expressed in Escherichia coli BL21(DE3) assessed as potentiation of meropenem-mediated antibacterial activity by measuring meropenem MIC at 30 uM after overnight incubation (reference value: 1 ug/ml). The method, boiled down: as §1
Data set [17] is described as follows: Drug metabolism assessed as bacterial IMP1-mediated N-(1-Benzyl-3-cyano-4,5-diphenyl-1H-pyrrol-2-yl)benzamide formation by ESI-MS method. It is filed as ADME. Particulars: bacteria.

Sequence of Metallo-beta-lactamase type 2 (Aeromonas hydrophila) (P26918 whole entry): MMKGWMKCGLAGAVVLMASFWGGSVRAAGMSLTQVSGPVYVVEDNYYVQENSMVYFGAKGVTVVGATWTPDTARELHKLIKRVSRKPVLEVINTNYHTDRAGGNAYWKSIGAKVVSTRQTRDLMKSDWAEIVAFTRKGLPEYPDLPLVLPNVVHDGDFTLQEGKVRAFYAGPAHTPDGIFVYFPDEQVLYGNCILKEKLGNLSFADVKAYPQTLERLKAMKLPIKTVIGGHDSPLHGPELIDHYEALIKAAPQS

The term inhibition denotes the drop in the measured response relative to a control, in per cent. Take `N#Cc1c(-c2ccccc2)c(-c2ccccc2)n(Cc2ccccc2)c1NC(=O)c1ccccc1`: the fold change (FC) was found to be 20 in data set [1], 20 in data set [7] and 40 in data set [8]. Moreover, the Kic in [2] was determined as 11 µM; in data set [9], 10.7 µM; in [11], 1.6 µM. Moreover, the Kiuc in [3] was 13 µM; in [5], 4.3 µM; in data set [10], 9 µM. For the same molecule, the “growth inhibition (GI)” value in data set [4], in data set [12] and in [13] was “Non-Toxic” each time. The molecule also gave an inhibition in data set [6] of 50.9%.

In [6], `CC(=O)N(C(C)=O)c1c(C#N)c(-c2ccccc2)c(-c2ccccc2)n1Cc1ccccc1` came in with an inhibition of 18.6%.

On to `COc1ccc(Cn2c(N)c(C#N)c(-c3ccccc3)c2-c2ccccc2)cc1`, for which, in [6], the inhibition was 20.1%.

As for `N#Cc1c(-c2ccccc2)c(-c2ccccc2)n(Cc2ccccc2)c1NC(=O)C1CCCCC1`, the inhibition in [6] was 23.3%.

Take `N#Cc1c(-c2ccccc2)c(-c2ccccc2)n(CCc2ccccc2)c1N`: in data set [6], the inhibition is 4.8%.

`CCCC(=O)Nc1c(C#N)c(-c2ccccc2)c(-c2ccccc2)n1Cc1ccccc1`: the inhibition in data set [6] was found to be 21%.

Turning to `N#Cc1c(-c2ccccc2)c(-c2ccccc2)n(Cc2ccccc2)c1N`, the Kic in data set [2] was determined as 52 µM; in [9], 21 µM; in [11], 2.2 µM. In addition, the Kiuc worked out at 12.5 µM in data set [3] and 5.5 µM in data set [10]. The “growth inhibition (GI)” value in data set [4], in data set [12] and in data set [13] was “Non-Toxic” each time. For the same molecule, the MIC amounted to 0.25 µg/mL in data set [14], 0.5 µg/mL in data set [15] and 0.047 µg/mL in data set [16]. Besides, in data set [6], the inhibition is 26%.

In the case of `N#Cc1c(-c2ccccc2)c(-c2ccccc2)n(Cc2ccccc2)c1NC(=O)c1ccc([N+](=O)[O-])cc1`, the Kiuc in data set [3] is 47 µM. In addition, the “growth inhibition (GI)” value in data set [4], in data set [12] and in data set [13] was “Non-Toxic” each time. In addition, the MIC in data set [14] was 0.5 µg/mL; in data set [15], 0.25 µg/mL; in data set [16], 0.75 µg/mL. The molecule further had an inhibition in data set [6] of 36.9%. Besides, the Kic was determined as 1.24 µM in data set [9] and 10.9 µM in [11].

In data set [6], `N#Cc1c(-c2ccccc2)c(-c2ccccc2)n(CCCCc2ccccc2)c1N` showed an inhibition of 8.7%.

As to `N#Cc1c(-c2ccccc2)c(-c2ccccc2)n(Cc2ccccc2)c1NC(=O)c1cccc([N+](=O)[O-])c1`, in [5], the Kiuc was determined as 3.3 µM. Further, in data set [6], the inhibition amounted to 48.7%. This molecule gave a Kic in [9] of 23.7 µM.

As for `N#Cc1c(-c2ccccc2)c(-c2ccccc2)n(Cc2ccccc2)c1N1C(=O)c2ccccc2C1=O`, the inhibition in data set [6] was found to be 20.3%.

Molecule `NC(=O)c1c(-c2ccccc2)c(-c2ccccc2)n(Cc2ccccc2)c1N` displayed an inhibition in [6] of 0%.

`CCCCCCCCCCCCCC(=O)Nc1c(C#N)c(-c2ccccc2)c(-c2ccccc2)n1Cc1ccccc1` had an inhibition in data set [6] of 8.2%.

Turning to `Cc1cc(C)cc(C(=O)N(C(=O)c2cc(C)cc(C)c2)c2c(C#N)c(-c3ccccc3)c(-c3ccccc3)n2Cc2ccccc2)c1`, the inhibition in data set [6] amounted to 13.3%.

`CCCCCCCCCCCCCC(=O)N(C(=O)CCCCCCCCCCCCC)c1c(C#N)c(-c2ccccc2)c(-c2ccccc2)n1Cc1ccccc1` had an inhibition in [6] of 14.3%.

In the case of `N#Cc1c(-c2ccco2)c(-c2ccco2)n(Cc2ccccc2)c1N`, the inhibition in [6] was determined as 23.2%.

As to `CC(=O)Nc1c(C#N)c(-c2ccccc2)c(-c2ccccc2)n1Cc1ccccc1`, the inhibition in data set [6] came out at 16.1%.

In turn, `N#Cc1c(N)[nH]c(-c2ccccc2)c1-c1ccccc1` showed an inhibition in data set [6] of 12%.

Molecule `N#Cc1c(-c2ccccc2)c(-c2ccccc2)n(-c2ccccc2)c1N` displayed an inhibition in data set [6] of 0%.

In the case of `N#Cc1c(-c2ccccc2)c(-c2ccccc2)n(Cc2ccccc2)c1N(C(=O)c1ccccc1)C(=O)c1ccccc1`, in data set [5], the Kiuc was 55 µM. Further, the inhibition in data set [6] worked out at 48%. Moreover, the Kic in data set [9] was found to be 468 µM. Moreover, the Drug metabolism result in data set [17] is “Metabolite_Notdetected”.

`N#Cc1c(-c2ccccc2)c(-c2ccccc2)n(CCCc2ccccc2)c1N`: in [6], the inhibition amounted to 4.1%.

As for `N#Cc1c(-c2ccccc2)c(-c2ccccc2)n(Cc2ccccc2)c1N(C(=O)c1ccc([N+](=O)[O-])cc1)C(=O)c1ccc([N+](=O)[O-])cc1`, the inhibition in data set [6] was found to be 20.2%.

`Cc1c(C#N)c(N)n(Cc2ccccc2)c1C` returned an inhibition in data set [6] of 2.3%.

The molecule `Cc1cc(C)cc(C(=O)Nc2c(C#N)c(-c3ccccc3)c(-c3ccccc3)n2Cc2ccccc2)c1` gave a Kiuc in data set [5] of 7.8 µM. In data set [6], this molecule gave an inhibition of 32.3%. Further, in data set [9], the Kic came out at 20.2 µM.

Regarding `CCCC(=O)N(C(=O)CCC)c1c(C#N)c(-c2ccccc2)c(-c2ccccc2)n1Cc1ccccc1`, the inhibition in [6] came to 17.1%.

As to `N#Cc1c(-c2ccccc2)c(-c2ccccc2)n(Cc2ccccc2)c1NC(=O)c1ccc(C(=O)c2ccccc2)cc1`, the Kic in [2] was 872 µM. Moreover, the “growth inhibition (GI)” value in [4], in [12] and in data set [13] was “Non-Toxic” each time. Also, the figures for the MIC in [14], in [15] and in data set [16] were 0.75 µg/mL, 0.5 µg/mL and 0.75 µg/mL, respectively. The Kiuc came out at 1.52 µM in data set [5] and 161 µM in data set [10]. The inhibition in [6] was 44.3%.

`Nc1c(-c2nnn[nH]2)c(-c2ccccc2)c(-c2ccccc2)n1Cc1ccccc1`: the inhibition in data set [6] was found to be 8.7%.
